Laboratory results: ChEMBL document CHEMBL3627612, “Hirsutinolide Series Inhibit Stat3 Activity, Alter GCN1, MAP1B, Hsp105, G6PD, Vimentin, TrxR1, and Importin α-2 Expression, and Induce Antitumor Effects against Human Glioma” (J Med Chem, 2015)
Active and inactive are the calls of the source. No cut-off for these calls is given here.

Key:
[1] = biological target: Signal transducer and activator of transcription 3 (Homo sapiens, UniProt P40763); assay: Inhibition of Stat3 dimer DNA binding activity in human U251MG cells nuclear extract at 5 uM by EMSA using radiolabeled probe hSIE; assay type: cell-based; conditions: U-251, TDE = time-dependent effect
In short: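 Sub-confluent U251MG or U373MG cells treated with compound (5 μM for 0–24 h, or 0–5 μM for 1.5 h). Stat3:DNA bands scanned, quantified and plotted against concentration to derive IC50. Controls were 0.025% DMSO.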

Glioma cell [2] = assay: Cytotoxicity against human Glioma (G22) patient-derived mouse xenograft cells at 5 uM after 24 hrs by cyquant assay; assay type: functional, cell-based
U-251 [3] = assay: Increase in importin subunit alpha2 expression in human U251MG cells at 5 uM for 1 hr by mass spectrometry relative to control; assay type: functional
In short: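 Global proteomic mass spectrometry of lysates from U251MG cells treated 1 h with 5 μM compound; protein levels expressed relative to DMSO-treated cells.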

Mus musculus [4] = assay: Toxicity in mouse xenografted with U251MG cells assessed as activity at 2 mg/kg three times a week for 33 days administered via oral gavage; assay type: organism-based, U-251; conditions: in vivo, 792 h
In short: (§1)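 Four-week-old female athymic nude mice, injected subcutaneously in the left flank with 7.3×10^6 U251MG cells in PBS/matrigel (1:1). Tumors of 170–250 mm^3 formed by day 20, and groups were matched for mean size. Dosing was 2 mg/kg by oral gavage, three times weekly for 33 days, with 1% DMSO vehicle. Animals were monitored daily and weighed every 3 days.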

[5] = Decrease in vimentin expression in human U251MG cells at 5 uM for 2 hrs by immunoblot analysis; assay type: functional, cell-based; conditions: U-251
[6] = biological target: Stalled ribosome sensor GCN1 (Homo sapiens) (UniProt Q92616); assay: Decrease in GCN1 expression in human U373MG cells at 5 uM for 2 hrs by immunoblot analysis; assay type: functional, cell-based; conditions: U-373MG ATCC
U-251 [7] = assay: Antiproliferative activity against human U251MG cells at 5 uM for 24 hrs by BrdU incorporation assay; assay type: functional, cell-based
In short: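 U251MG on glass coverslips treated with DMSO or 5 μM compound for 3–24 h; 10 μM BrdU added during the last 2 h. Cells fixed in 4% paraformaldehyde, stained with anti-BrdU antibody, DAPI counterstained, imaged by fluorescence microscopy and counted.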

[8] = Decrease in G6PD expression in human U373MG cells at 5 uM for 2 hrs by immunoblot analysis; assay type: functional, cell-based; conditions: U-373MG ATCC
[9] = biological target: Stalled ribosome sensor GCN1 (Homo sapiens) (UniProt Q92616); assay: Decrease in GCN1 expression in human Glioma (G22) patient derived xenograft cells at 5 uM for 2 hrs by immunoblot analysis; assay type: functional; conditions: Glioma cell
U-251 [10] = assay: Antitumor activity against human U251MG cells xenografted in mouse assessed as decrease in Stat3 level in tumor at 2 mg/kg three times a week for 33 days administered via oral gavage by immunoblot analysis; assay type: functional, organism-based
In short: (§2)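 Female athymic nude mice, 4 weeks old, given subcutaneous flank injections of 7.3×10^6 U251MG cells in PBS/matrigel; dosing began at 170–250 mm3 tumors (day 20). Oral gavage 2 mg/kg, vehicle 1% DMSO, for 33 days. Caliper volumes V = 0.52×a²×b, compared with vehicle by paired t test; tumor lysates immunoblotted for pStat3, Stat3, GAPDH.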

Mus musculus [11] = assay: Toxicity in mouse xenografted with U251MG cells assessed as loss of appetite at 2 mg/kg three times a week for 33 days administered via oral gavage; assay type: organism-based, U-251; conditions: in vivo, 792 h; in short: as §1
[12] = biological target: Microtubule-associated protein 1B (Homo sapiens) (UniProt P46821); assay: Decrease in MAP1B expression in human U251MG cells at 5 uM for 1 hr by mass spectrometry relative to control; assay type: functional, cell-based; conditions: U-251
In short: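 U251MG cells treated 1 h with 5 μM compound; whole-cell lysates analyzed by global proteomics mass spectrometry; protein levels expressed relative to DMSO-treated cells.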

[13] = biological target: Microtubule-associated protein 1B (Homo sapiens) (UniProt P46821); assay: Decrease in MAP1B expression in human U251MG cells at 5 uM for 2 hrs by immunoblot analysis; assay type: functional, cell-based; conditions: U-251
[14] = Decrease in vimentin expression in human Glioma (G22) patient derived xenograft cells at 5 uM for 2 hrs by immunoblot analysis; assay type: functional; conditions: Glioma cell
U373 MG = assay: Increase in importin subunit alpha2 expression in human U373MG cells at 5 uM for 2 hrs by immunoblot analysis; assay type: functional, cell-based; conditions: U-373MG ATCC
[15] = biological target: Heat shock protein 105 kDa (Homo sapiens) (UniProt Q92598); assay: Decrease in Hsp105 expression in human U251MG cells at 5 uM for 2 hrs by immunoblot analysis; assay type: functional, cell-based; conditions: U-251
[16] = Decrease in vimentin expression in human U373MG cells at 5 uM for 2 hrs by immunoblot analysis; assay type: functional, cell-based; conditions: U-373MG ATCC
[17] = Decrease in TrxR1 expression in human U251MG cells at 5 uM for 2 hrs by immunoblot analysis; assay type: functional, cell-based; conditions: U-251
Mus musculus [18] = assay: Toxicity in mouse xenografted with U251MG cells assessed as lethargy at 2 mg/kg three times a week for 33 days administered via oral gavage; assay type: organism-based, U-251; conditions: in vivo, 792 h; in short: as §1
[19] = Decrease in G6PD expression in human Glioma (G22) patient derived xenograft cells at 5 uM for 2 hrs by immunoblot analysis; assay type: functional; conditions: Glioma cell
[20] = biological target: Stalled ribosome sensor GCN1 (Homo sapiens) (UniProt Q92616); assay: Decrease in GCN1 expression in human U251MG cells at 5 uM for 2 hrs by immunoblot analysis; assay type: functional, cell-based; conditions: U-251
U-251 [21] = assay: Antimitotic activity in human U251MG cells assessed as defect in chromatid structure at 8 uM after 15 hrs confocal microscopic analysis; assay type: functional, cell-based
In short: (§3)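 U251MG on coverslips synchronized by double thymidine block (2 mM), released 9 h, treated 15 h (8 μM; paclitaxel 100 nM). Fixed 4% paraformaldehyde, digitonin-permeabilized, BSA-blocked, stained for β-tubulin and MAP1B with DAPI counterstain; chromatid structure and segregation scored by confocal microscopy.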

[22] = biological target: Microtubule-associated protein 1B (Homo sapiens) (UniProt P46821); assay: Decrease in MAP1B expression in human U373MG cells at 5 uM for 2 hrs by immunoblot analysis; assay type: functional, cell-based; conditions: U-373MG ATCC
U-251 [23] = assay: Antimitotic activity in human U251MG cells assessed as defect in sister chromatid segragation at 8 uM after 15 hrs confocal microscopic analysis; assay type: functional, cell-based; in short: as §3
[24] = biological target: Heat shock protein 105 kDa (Homo sapiens) (UniProt Q92598); assay: Decrease in Hsp105 expression in human U373MG cells at 5 uM for 2 hrs by immunoblot analysis; assay type: functional, cell-based; conditions: U-373MG ATCC
[25] = biological target: Heat shock protein 105 kDa (Homo sapiens) (UniProt Q92598); assay: Decrease in Hsp105 expression in human Glioma (G22) patient derived xenograft cells at 5 uM for 2 hrs by immunoblot analysis; assay type: functional; conditions: Glioma cell
[26] = Decrease in TrxR1 expression in human Glioma (G22) patient derived xenograft cells at 5 uM for 2 hrs by immunoblot analysis; assay type: functional; conditions: Glioma cell
[27] = Decrease in G6PD expression in human U251MG cells at 5 uM for 2 hrs by immunoblot analysis; assay type: functional, cell-based; conditions: U-251
[28] = biological target: Microtubule-associated protein 1B (Homo sapiens) (UniProt P46821); assay: Decrease in MAP1B expression in human Glioma (G22) patient derived xenograft cells at 5 uM for 2 hrs by immunoblot analysis; assay type: functional; conditions: Glioma cell
Glioma cell [29] = assay: Increase in importin subunit alpha2 expression in human Glioma (G22) patient derived xenograft cells at 5 uM for 2 hrs by immunoblot analysis; assay type: functional
U-251 [30] = assay: Antitumor activity against human U251MG cells xenografted in mouse assessed as decrease in pStat3 level in tumor at 2 mg/kg three times a week for 33 days administered via oral gavage by immunoblot analysis; assay type: functional, organism-based; in short: as §2
U-251 [31] = assay: Increase in importin subunit alpha2 expression in human U251MG cells at 5 uM for 2 hrs by immunoblot analysis; assay type: functional, cell-based
[32] = Decrease in TrxR1 expression in human U373MG cells at 5 uM for 2 hrs by immunoblot analysis; assay type: functional, cell-based; conditions: U-373MG ATCC

Chain of Signal transducer and activator of transcription 3 (P40763 whole entry): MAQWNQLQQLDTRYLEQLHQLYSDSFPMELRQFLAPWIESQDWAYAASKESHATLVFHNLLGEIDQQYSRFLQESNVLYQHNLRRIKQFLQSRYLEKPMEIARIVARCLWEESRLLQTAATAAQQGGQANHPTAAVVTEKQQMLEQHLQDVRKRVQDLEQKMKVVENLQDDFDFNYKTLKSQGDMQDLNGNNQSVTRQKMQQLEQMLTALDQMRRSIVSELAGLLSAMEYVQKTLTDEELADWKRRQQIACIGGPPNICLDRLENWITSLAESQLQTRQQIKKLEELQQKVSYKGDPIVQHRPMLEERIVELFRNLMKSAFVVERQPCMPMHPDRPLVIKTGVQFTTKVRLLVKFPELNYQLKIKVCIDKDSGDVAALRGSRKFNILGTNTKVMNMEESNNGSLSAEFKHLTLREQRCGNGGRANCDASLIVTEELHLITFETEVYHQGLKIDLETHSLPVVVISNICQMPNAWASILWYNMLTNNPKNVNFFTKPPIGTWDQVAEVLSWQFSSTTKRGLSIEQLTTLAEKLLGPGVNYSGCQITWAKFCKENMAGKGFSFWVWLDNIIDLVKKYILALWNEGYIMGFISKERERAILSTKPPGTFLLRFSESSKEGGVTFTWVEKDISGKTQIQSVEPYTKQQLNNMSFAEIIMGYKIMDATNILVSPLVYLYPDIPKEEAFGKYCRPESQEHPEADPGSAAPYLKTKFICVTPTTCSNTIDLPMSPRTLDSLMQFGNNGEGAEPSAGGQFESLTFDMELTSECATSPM
Chain of Heat shock protein 105 kDa (Homo sapiens) (Q92598 whole entry): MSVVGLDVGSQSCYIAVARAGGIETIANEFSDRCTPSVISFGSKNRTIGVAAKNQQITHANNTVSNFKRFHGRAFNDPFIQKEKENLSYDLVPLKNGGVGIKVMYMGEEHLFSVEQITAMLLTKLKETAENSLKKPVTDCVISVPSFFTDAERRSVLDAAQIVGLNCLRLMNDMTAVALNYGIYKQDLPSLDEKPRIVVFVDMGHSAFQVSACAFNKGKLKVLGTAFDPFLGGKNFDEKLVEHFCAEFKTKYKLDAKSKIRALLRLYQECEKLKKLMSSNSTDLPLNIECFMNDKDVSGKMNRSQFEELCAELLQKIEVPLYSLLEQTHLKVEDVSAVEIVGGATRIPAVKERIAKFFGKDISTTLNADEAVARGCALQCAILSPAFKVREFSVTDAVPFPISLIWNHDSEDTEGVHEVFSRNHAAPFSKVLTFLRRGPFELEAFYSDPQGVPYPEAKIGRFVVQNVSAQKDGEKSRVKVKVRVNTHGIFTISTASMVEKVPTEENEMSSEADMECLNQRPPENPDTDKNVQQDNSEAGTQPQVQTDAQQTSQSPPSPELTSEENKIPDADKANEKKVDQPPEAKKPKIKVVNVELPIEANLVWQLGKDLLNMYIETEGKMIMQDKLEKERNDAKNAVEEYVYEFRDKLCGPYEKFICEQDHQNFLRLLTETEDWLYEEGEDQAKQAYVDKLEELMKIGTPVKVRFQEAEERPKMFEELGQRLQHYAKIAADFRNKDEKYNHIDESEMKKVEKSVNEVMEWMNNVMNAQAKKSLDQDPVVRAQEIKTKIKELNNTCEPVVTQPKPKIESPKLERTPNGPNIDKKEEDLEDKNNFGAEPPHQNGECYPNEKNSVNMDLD
Chain of Microtubule-associated protein 1B (Homo sapiens) (P46821 2-2206 limits assumed): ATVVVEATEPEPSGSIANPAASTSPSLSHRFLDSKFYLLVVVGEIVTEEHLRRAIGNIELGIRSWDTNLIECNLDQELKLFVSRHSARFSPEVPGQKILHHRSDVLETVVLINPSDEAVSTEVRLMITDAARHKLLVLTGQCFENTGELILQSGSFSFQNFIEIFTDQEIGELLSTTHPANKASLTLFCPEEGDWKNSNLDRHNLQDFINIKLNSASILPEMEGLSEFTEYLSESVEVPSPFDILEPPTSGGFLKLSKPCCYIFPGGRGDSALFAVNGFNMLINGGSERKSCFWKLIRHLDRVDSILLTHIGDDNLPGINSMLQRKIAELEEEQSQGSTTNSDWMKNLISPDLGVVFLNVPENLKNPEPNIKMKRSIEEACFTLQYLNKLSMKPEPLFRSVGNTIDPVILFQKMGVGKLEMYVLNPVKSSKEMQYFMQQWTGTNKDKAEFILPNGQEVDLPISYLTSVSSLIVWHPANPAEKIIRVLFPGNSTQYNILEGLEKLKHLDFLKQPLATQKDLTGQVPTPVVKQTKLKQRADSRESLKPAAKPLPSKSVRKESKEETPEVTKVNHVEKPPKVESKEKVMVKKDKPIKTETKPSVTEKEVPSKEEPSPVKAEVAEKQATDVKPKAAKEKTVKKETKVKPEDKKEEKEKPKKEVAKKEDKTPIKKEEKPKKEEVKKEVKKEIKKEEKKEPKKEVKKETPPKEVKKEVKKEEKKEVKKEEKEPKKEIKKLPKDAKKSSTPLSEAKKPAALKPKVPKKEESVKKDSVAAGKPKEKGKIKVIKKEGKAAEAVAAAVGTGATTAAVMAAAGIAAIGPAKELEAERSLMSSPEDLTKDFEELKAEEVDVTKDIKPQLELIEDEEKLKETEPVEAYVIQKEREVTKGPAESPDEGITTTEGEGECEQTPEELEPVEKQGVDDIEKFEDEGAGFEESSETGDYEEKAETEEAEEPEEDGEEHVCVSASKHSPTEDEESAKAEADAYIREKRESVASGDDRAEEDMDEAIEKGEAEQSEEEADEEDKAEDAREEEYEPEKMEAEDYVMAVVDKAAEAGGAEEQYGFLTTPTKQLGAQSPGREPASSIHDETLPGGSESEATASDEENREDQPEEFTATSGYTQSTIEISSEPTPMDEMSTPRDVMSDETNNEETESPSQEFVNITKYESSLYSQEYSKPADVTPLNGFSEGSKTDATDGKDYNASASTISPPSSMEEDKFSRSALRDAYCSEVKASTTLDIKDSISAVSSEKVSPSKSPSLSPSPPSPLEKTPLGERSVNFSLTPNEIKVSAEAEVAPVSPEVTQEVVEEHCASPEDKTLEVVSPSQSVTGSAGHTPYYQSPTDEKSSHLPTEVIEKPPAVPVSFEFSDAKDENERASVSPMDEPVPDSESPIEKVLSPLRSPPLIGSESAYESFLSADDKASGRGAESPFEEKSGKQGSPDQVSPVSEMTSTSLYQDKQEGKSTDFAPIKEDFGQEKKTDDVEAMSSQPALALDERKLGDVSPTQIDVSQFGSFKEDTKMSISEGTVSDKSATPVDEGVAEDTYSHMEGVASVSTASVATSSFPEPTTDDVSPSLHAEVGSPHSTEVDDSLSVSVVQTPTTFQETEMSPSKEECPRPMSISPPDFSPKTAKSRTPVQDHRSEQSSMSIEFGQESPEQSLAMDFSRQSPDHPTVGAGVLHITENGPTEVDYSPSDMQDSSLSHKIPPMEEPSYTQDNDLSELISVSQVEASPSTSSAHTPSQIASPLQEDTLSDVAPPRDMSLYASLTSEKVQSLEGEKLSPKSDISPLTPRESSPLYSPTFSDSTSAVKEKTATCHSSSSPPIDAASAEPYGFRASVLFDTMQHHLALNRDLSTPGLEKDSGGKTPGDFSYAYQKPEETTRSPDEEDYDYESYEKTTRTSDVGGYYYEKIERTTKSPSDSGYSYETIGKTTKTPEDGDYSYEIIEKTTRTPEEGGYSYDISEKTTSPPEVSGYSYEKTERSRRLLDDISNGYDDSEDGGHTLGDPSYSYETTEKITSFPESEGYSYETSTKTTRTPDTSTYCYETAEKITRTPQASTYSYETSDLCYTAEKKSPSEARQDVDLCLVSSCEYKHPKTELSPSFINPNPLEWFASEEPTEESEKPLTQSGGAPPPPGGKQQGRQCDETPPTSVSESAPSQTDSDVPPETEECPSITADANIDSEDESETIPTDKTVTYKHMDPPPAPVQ
Chain of Microtubule-associated protein 1B (Homo sapiens) (P46821 2207-2468 limits assumed): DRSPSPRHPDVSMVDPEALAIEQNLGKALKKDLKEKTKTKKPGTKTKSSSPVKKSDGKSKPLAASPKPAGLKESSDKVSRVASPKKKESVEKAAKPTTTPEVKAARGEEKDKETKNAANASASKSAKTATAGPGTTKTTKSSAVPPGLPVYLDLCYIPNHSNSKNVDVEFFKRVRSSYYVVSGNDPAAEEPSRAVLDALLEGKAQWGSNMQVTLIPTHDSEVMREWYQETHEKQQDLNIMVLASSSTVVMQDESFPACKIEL

| Structure (SMILES) | inhibition [1] | Activity (Glioma cell [2]) | fold change (FC) (U-251 [3]) | Activity (Mus musculus [4]) | inhibition [5] | inhibition [6] | Activity (U-251 [7]) | inhibition [8] | inhibition [9] | Activity (U-251 [10]) | Activity (Mus musculus [11]) | fold change (FC) [12] | inhibition [13] | inhibition [14] | Activity (U373 MG) | inhibition [15] | inhibition [16] | inhibition [17] | Activity (Mus musculus [18]) | inhibition [19] | also measured |
| --- | --- | --- | --- | --- | --- | --- | --- | --- | --- | --- | --- | --- | --- | --- | --- | --- | --- | --- | --- | --- | --- |
| C/C=C(\C)C(=O)O[C@H]1C[C@@H](C)[C@]2(OC)CC[C@](C)(/C=C3/OC(=O)C(COC(C)=O)=C31)O2 | tde | Active | – | – | – | – | – | – | – | – | – | – | – | – | – | – | – | – | – | – | – |
| C/C=C(\C)C(=O)O[C@H]1C[C@@H](C)[C@]2(O)CC[C@](C)(/C=C3/OC(=O)C(COC(C)=O)=C31)O2 | tde | Active | 2.0137 | Non-toxic | Active | Active | Active | Active | Active | Active | Non-toxic | 0.649 | Active | Active | Active | Active | Active | Active | Non-toxic | Active | inhibition [20]: Active; Activity (U-251 [21]): Active; inhibition [22]: Active; Activity (U-251 [23]): Active; inhibition [24]: Active; inhibition [25]: Active; inhibition [26]: Active; inhibition [27]: Active; inhibition [28]: Active; Activity (Glioma cell [29]): Active; Activity (U-251 [30]): Active; Activity (U-251 [31]): Active; inhibition [32]: Active |
| C/C=C(\C)C(=O)OCC1=C2/C(=C\[C@@]3(C)CC[C@](O)(O3)[C@H](C)C[C@@H]2O)OC1=O | tde | Active | 2.421 | Non-toxic | Active | Active | Active | Active | Active | Active | Non-toxic | 0.413 | Active | Active | Active | Active | Active | Active | Non-toxic | Active | inhibition [20]: Active; Activity (U-251 [21]): Active; inhibition [22]: Active; Activity (U-251 [23]): Active; inhibition [24]: Active; inhibition [25]: Active; inhibition [26]: Active; inhibition [27]: Active; inhibition [28]: Active; Activity (Glioma cell [29]): Active; Activity (U-251 [30]): Active; Activity (U-251 [31]): Active; inhibition [32]: Active |
